Source: PubChem BioAssay (several laboratories)
Rpn11 block – Rpn11 (PSMD14) deubiquitinase inhibitors, primary screen, biochemical, fluorescence polarization, uHTS. AID 588493, 2011. inhibition, % at 20 µM. 360,000 tested, 0.59% active. 26S proteasome non-ATPase regulatory subunit 14 (Homo sapiens), O00487. human 26S proteasome, Ub4-pepOG fluorescence polarization; 20S core pre-blocked with epoxomicin;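 active = inhibition at 20 µM, scaled to each plate's controls, above about 33%, limit read from the data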
Target sequence (O00487 whole entry, looked up): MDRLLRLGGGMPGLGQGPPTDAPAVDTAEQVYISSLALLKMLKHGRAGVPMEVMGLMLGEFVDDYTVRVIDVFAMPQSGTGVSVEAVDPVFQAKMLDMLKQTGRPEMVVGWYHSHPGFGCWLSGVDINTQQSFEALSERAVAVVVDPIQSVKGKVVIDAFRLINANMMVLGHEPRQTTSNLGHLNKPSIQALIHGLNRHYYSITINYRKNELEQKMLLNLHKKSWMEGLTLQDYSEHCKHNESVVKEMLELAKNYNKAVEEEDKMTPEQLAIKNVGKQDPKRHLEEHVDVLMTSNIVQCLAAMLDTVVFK
CSN deneddyl inh – inhibitors of CSN-mediated cullin deneddylation, primary screen, biochemical, fluorescence polarization, uHTS; COP9 signalosome complex subunit 5 (Homo sapiens), Q92905; Purified CSN, SCF-Nedd8-OG deneddylation; inhibition, % at 12.5 µM; 360,000 tested, 0.38% active;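 active = pattern-corrected inhibition above about 35%, with an unprinted fluorescence ratio check between 0.5 and 1.5, limit read from the data, passing the limit was not always enough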
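Detection – fluorescence polarization · System – HEK293T-derived human Csn5 enzyme · Controls – substrate-only high control, full reaction low control · Timing – 90 min, room temperature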
PP1 inh – PP1-alpha phosphatase inhibitors, primary screen, counter-screen for PP5 inhibitor project, biochemical, fluorescence, OMFP substrate, single point | Serine/threonine-protein phosphatase PP1-alpha catalytic subunit (Homo sapiens), P62136 | purified PP1alpha | inhibition, % at 6.7 µM | 320,000 tested, 0.9% active | AID 2235, 2010;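 active = inhibition above the mean inhibition of all tested compounds plus 3 SD, computed separately for each screening campaign, cut at about 15% in these data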
Target sequence (P62136 whole entry, looked up): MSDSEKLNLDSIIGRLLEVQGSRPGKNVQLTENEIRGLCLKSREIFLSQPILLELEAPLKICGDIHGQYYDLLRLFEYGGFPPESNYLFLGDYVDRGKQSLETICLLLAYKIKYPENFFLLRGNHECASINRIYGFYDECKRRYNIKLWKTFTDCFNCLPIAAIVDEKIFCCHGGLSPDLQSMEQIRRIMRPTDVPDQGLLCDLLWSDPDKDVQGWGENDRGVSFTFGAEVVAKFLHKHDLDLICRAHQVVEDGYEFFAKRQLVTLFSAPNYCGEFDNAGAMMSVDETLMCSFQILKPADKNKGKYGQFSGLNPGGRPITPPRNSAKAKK
NadD block – inhibitors of S. aureus NadD, primary screen, biochemical, colorimetric, uHTS; Nicotinate-nucleotide adenylyltransferase NadD (Staphylococcus aureus N315); purified NadD enzyme, colorimetric absorbance read-out; inhibition, % at 20 µM; 360,000 tested, 0.78% active; AID 602399, 2012; in the data active = inhibition above about 26%
HNF4A DNA FP – change in binding of human HNF4A to DNA, primary screen, biochemical, fluorescence polarization, FITC-DNA | 1 h | activity change, % at 10 µM | 360,000 tested, 0.3% active | AID 1224865, 2016; in the data active = activity change above about 30%, passing the limit was not always enough
TPT1 inh – Candida albicans TPT1 enzyme inhibitors, primary screen, biochemical, fluorescence polarization | tRNA 2'-phosphotransferase TPT1 (Candida albicans SC5314) | recombinant caTPT1, FP RNA substrate dephosphorylation | inhibition, % at 5 µM | 300,000 tested, 0.81% active;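 active = inhibition above the mean of all tested compounds plus 3 SD, set per screening campaign, cut at about 24% in these data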
PP1 confirm – PP1 phosphatase inhibitors, confirmation, biochemical, fluorescence, OMFP substrate, triplicate; shares compounds with PP1 inh; purified PP1alpha; inhibition, % at 6.7 µM; 1,900 tested, 52% active; AID 2358, 2010;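 active = mean PP1 inhibition above a set limit taken from the earlier primary screen, cut at about 15% in these data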
PP5 inh counter – PP5 phosphatase inhibition by PP1 hits, confirmation, counter-screen for PP1 inhibitor project, biochemical, fluorescence, triplicate. shares compounds with PP1 inh. purified PP5c, OMFP fluorescence. inhibition, % at 6.7 µM. 1,900 tested, 4% active;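 active = mean PP5 inhibition over triplicate wells above about 9.5% taken from the earlier PP1 screen, limit read from the data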
A number is an active result. An excerpt weighted towards active compounds, which were near 2.7% of everything screened.

Results for O=c1c2cn(Cc3ccccc3)c3ccccc3c-2nn1Cc1ccc(F)cc1Cl ?
Rpn11 block: inactive; CSN deneddyl inh: inactive; NadD block: inactive; HNF4A DNA FP: inactive

How did CCc1ccc(NC(=O)C(C)Oc2nnc(-c3cccs3)c(-c3cccs3)n2)cc1 (centres undefined) do in these assays?
Rpn11 block: inactive; CSN deneddyl inh: inactive; PP1 inh: inactive; NadD block: inactive; HNF4A DNA FP: inactive; TPT1 inh: inactive

How did CC1(O)C(=O)C=C2C=C(c3ccc(C#N)cc3)OC=C2C1=O (centres undefined) do in these assays?
PP1 inh: 35.5; TPT1 inh: inactive; PP1 confirm: 21.4; PP5 inh counter: inactive

What do the screens show for `Cc1cccc(NC(=S)NCc2ccc3c(c2)cc(C)n3C)c1C`?
Rpn11 block: inactive; CSN deneddyl inh: inactive; PP1 inh: 18; NadD block: inactive; HNF4A DNA FP: inactive; TPT1 inh: inactive; PP1 confirm: inactive; PP5 inh counter: inactive

How did COc1cc(NC(=O)C2C3CCC(O3)C2C(=O)O)cc(OC)c1 (centres undefined) do in these assays?
Rpn11 block: inactive; CSN deneddyl inh: inactive; PP1 inh: 76; NadD block: inactive; HNF4A DNA FP: inactive; TPT1 inh: inactive; PP1 confirm: 21; PP5 inh counter: 30

Results for CN(C)/C=C1\C(=O)N(c2ccc([N+](=O)[O-])cc2)N=C1c1ccccc1 ?
Rpn11 block: inactive; CSN deneddyl inh: inactive; PP1 inh: 22; NadD block: inactive; HNF4A DNA FP: inactive; TPT1 inh: inactive; PP1 confirm: inactive; PP5 inh counter: inactive

Results for CCn1c(/C=C/Nc2ccccc2)[n+](CC)c2ccc(Cl)cc21 ?
Rpn11 block: inactive; CSN deneddyl inh: inactive; PP1 inh: inactive; NadD block: inactive; HNF4A DNA FP: inactive; TPT1 inh: inactive

What do the screens show for `Cc1ccc(C(=O)Nc2nnc(CC(=O)N/N=C/c3ccc(O)c(O)c3)s2)cc1`?
CSN deneddyl inh: inactive; PP1 inh: 18; NadD block: 37; HNF4A DNA FP: inactive; TPT1 inh: inactive; PP1 confirm: inactive; PP5 inh counter: inactive

How did CCCCN(C)S(=O)(=O)c1ccc(C(=O)Nc2nnc(C3=COCCO3)o2)cc1 do in these assays?
Rpn11 block: inactive; CSN deneddyl inh: inactive; PP1 inh: inactive; NadD block: inactive; HNF4A DNA FP: inactive; TPT1 inh: inactive

What do the screens show for `CC1(C)CC(=O)c2c(O)cc(OCC(=O)N3CCN(c4ccccc4)CC3)cc2O1`?
Rpn11 block: inactive; CSN deneddyl inh: inactive; PP1 inh: 20; NadD block: inactive; HNF4A DNA FP: inactive; TPT1 inh: inactive; PP1 confirm: inactive; PP5 inh counter: inactive

What do the screens show for `Cc1ccc(S(=O)(=O)N2[C@@H](c3ccc(Cl)cc3)C(C(=O)O)=CC[C@H]2c2ccc(Cl)c(Cl)c2)cc1`?
Rpn11 block: inactive; CSN deneddyl inh: inactive; PP1 inh: 21; NadD block: inactive; HNF4A DNA FP: inactive; TPT1 inh: inactive; PP1 confirm: 16; PP5 inh counter: inactive

How did Cc1cccc2c1-c1sc(C(=O)Nc3nccs3)cc1CO2 do in these assays?
Rpn11 block: inactive; CSN deneddyl inh: inactive; PP1 inh: 21; NadD block: inactive; HNF4A DNA FP: inactive; TPT1 inh: inactive; PP1 confirm: inactive; PP5 inh counter: inactive

How did C/C(N)=C(/C#N)C(=O)CSc1nnc(Nc2cccc(C)c2C)s1 do in these assays?
Rpn11 block: inactive; CSN deneddyl inh: inactive; PP1 inh: inactive; NadD block: inactive; HNF4A DNA FP: inactive; TPT1 inh: inactive

How did O=C(CSc1nc2ccccc2c2nc3ccccc3n12)NCc1ccco1 do in these assays?
Rpn11 block: inactive; CSN deneddyl inh: inactive; PP1 inh: 31; NadD block: inactive; HNF4A DNA FP: inactive; TPT1 inh: inactive; PP1 confirm: 20; PP5 inh counter: inactive

What do the screens show for `CC[C@@H](C)[C@H](CNC)NC[C@@H](Cc1cccc2ccccc12)NCCc1cccc(C(F)(F)F)c1`?
Rpn11 block: inactive; CSN deneddyl inh: inactive; PP1 inh: 24.6; NadD block: inactive; HNF4A DNA FP: inactive; TPT1 inh: inactive; PP1 confirm: inactive; PP5 inh counter: inactive

What do the screens show for `CC(C)CN(C(=O)COc1ccccc1C(=O)NCc1ccccc1)C1CCS(=O)(=O)C1` (centres undefined)?
Rpn11 block: inactive; CSN deneddyl inh: inactive; NadD block: inactive; HNF4A DNA FP: inactive

What do the screens show for `COc1ccc(OCc2nn3c(-c4ccco4)nnc3s2)cc1`?
Rpn11 block: inactive; CSN deneddyl inh: inactive; PP1 inh: inactive; NadD block: inactive; HNF4A DNA FP: inactive; TPT1 inh: inactive

Results for O=C(O)CNC(=O)c1ccc(NC(=O)/C(=C/c2cccc([N+](=O)[O-])c2)NC(=O)c2ccco2)cc1 ?
Rpn11 block: inactive; CSN deneddyl inh: inactive; PP1 inh: inactive; NadD block: inactive; HNF4A DNA FP: inactive; TPT1 inh: inactive

Results for COc1cc(/C=C(\C#N)C(=O)Nc2cccc(C(=O)O)c2)ccc1OCc1ccc(Cl)cc1 ?
Rpn11 block: inactive; CSN deneddyl inh: inactive; PP1 inh: 31.4; NadD block: inactive; HNF4A DNA FP: inactive; TPT1 inh: inactive; PP1 confirm: 24.2; PP5 inh counter: inactive

What do the screens show for `O=C(NNC(=S)Nc1ccc(Cl)c(Cl)c1)c1ccccn1`?
Rpn11 block: inactive; CSN deneddyl inh: inactive; PP1 inh: 21; NadD block: inactive; HNF4A DNA FP: inactive; TPT1 inh: inactive; PP1 confirm: 24; PP5 inh counter: inactive
